The text below walks through data of ChEMBL document CHEMBL1147572, “Synthesis, SAR, and antitumor properties of diamino-C,N-diarylpyrimidine positional isomers: inhibitors of lysophosphatidic acid acyltransferase-beta” (Bioorg Med Chem Lett, 2004).

The subject of one experiment is DU-145. The experiment can be described thus: In vitro inhibitory activity against DU 145 cell line proliferation. It counts as functional, cell-based. As to conditions: Homo sapiens. The method, boiled down: (§1)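 Cell proliferation measured with a CyQuant fluorescent DNA-dye kit, following the method of an earlier report.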
For the next experiment, the system named is K562. The experiment can be described thus: In vitro inhibitory activity against K-562 cell line proliferation. It counts as functional, cell-based. Particulars: Homo sapiens. The method, boiled down: as §1
Experiment [1] concerns the target T1, 1-acyl-sn-glycerol-3-phosphate acyltransferase beta (Homo sapiens, UniProt O15120).
T1 sequence (O15120 whole entry): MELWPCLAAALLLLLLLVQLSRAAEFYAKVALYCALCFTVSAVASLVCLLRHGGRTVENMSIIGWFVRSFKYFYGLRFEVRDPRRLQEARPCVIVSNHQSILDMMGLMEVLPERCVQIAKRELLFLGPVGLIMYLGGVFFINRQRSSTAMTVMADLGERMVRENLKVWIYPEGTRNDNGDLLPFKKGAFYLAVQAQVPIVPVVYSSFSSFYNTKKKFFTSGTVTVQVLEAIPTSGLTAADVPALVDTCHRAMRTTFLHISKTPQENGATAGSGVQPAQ
The experiment can be described thus: Inhibitory activity against Lysophosphatidic acid acyltransferase-beta expressed in Sf9 insect cell membranes. The method, boiled down: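 LPAAT-β overexpressed in Sf9 insect cell membranes. Enzyme activity read colorimetrically with DTNB (5,5'-dithiobis(2-nitrobenzoic acid)).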

For experiment [2], the system named is Lewis lung carcinoma cell line. Nature of the experiment: In vitro inhibitory activity against murine Lewis lung tumor LL2 cell line. As to conditions: Mus musculus. It counts as functional, cell-based.
The test system of another experiment is Mus musculus. Nature of the experiment: Tumor growth delay against Lewis lung tumor LL2 cell line at 100 mg/kg q1d*4 intravenously in mice. Particulars: route intravenous.
The target of experiment [3] is T2, 1-acyl-sn-glycerol-3-phosphate acyltransferase alpha (Homo sapiens) (UniProt Q99943).
T2 sequence (whole entry): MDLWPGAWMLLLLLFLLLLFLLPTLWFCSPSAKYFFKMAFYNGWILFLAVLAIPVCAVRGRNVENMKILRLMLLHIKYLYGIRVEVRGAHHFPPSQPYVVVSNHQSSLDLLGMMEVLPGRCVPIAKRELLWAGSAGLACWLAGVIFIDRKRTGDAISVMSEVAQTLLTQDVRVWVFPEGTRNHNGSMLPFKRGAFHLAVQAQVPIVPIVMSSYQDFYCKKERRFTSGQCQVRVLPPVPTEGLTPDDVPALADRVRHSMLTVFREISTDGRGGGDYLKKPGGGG
The experiment can be described thus: Inhibitory activity against lysophosphatidic acid acyltransferase-alpha at 40 uM concentration. The method, boiled down: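 LPAAT-α overexpressed in Sf9 insect cell membranes in the same way. Activity read colorimetrically with DTNB. Inhibition recorded at 40 μM.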

For the molecule `Cc1ccc(Cl)cc1-c1cc(Nc2cccc(Br)c2)nc(N)n1`, the IC50 (commonly the concentration that gives 50% inhibition) with DU-145 was determined as 400 nM; in the experiment with K562 it was 200 nM; in experiment [1], 610 nM.
In the case of `Cc1ccc(Cl)cc1-c1cc(Nc2ccc(C(F)(F)F)cc2)nc(N)n1`, the IC50 with DU-145 was determined as 230 nM; in the experiment with K562, 140 nM; in experiment [2] it was 160 nM; in experiment [1], 140 nM. Besides, the TGD in the experiment with Mus musculus is 6 days.
Turning to `CCOc1ccc(Cl)cc1-c1cc(Nc2cccc([N+](=O)[O-])c2)nc(N)n1`, the results for the IC50 (with DU-145; with K562; in experiment [1]) were above 1000 nM, 450 nM and 640 nM, respectively.
The matching figures for `CCOc1ccc(Cl)cc1-c1cc(Nc2ccc(CC(=O)O)cc2)nc(N)n1`: above 1000 nM, above 1000 nM and 580 nM.
Consider `CCOc1ccc(Cl)cc1-c1cc(Nc2ccc(Cl)cc2)nc(N)n1`, for which the IC50 is 70 nM in the experiment on DU-145 and below 12 nM with K562.
The matching figures for `Nc1nc(Nc2ccc(Cl)cc2)cc(-c2cc(Br)ccc2O)n1`: above 1000 nM and above 1000 nM.
Consider `CCOc1ccc(Br)cc1-c1cc(Nc2ccc(CC(=O)O)cc2)nc(N)n1`, for which the IC50 in the experiment on DU-145 is above 1000 nM; in the experiment on K562 it was above 1000 nM; in experiment [1], 210 nM.
`Cc1ccc(O)cc1-c1cc(Nc2ccc(Cl)cc2)nc(N)n1` showed an IC50 in experiment [1] of 8300 nM.
On to `CCOc1ccc(Cl)cc1-c1cc(Nc2ccc3c[nH]nc3c2)nc(N)n1`, for which the IC50 in the experiment with DU-145 is 200 nM; with K562 it was below 100 nM.
For `CCOc1ccc(Br)cc1-c1cc(Nc2ccc(CC(=O)NO)cc2)nc(N)n1`, the results for the IC50 (in the experiment on DU-145; with K562; in experiment [1]) were above 1000 nM, above 1000 nM and 400 nM, respectively.
As to `Nc1nc(Nc2ccc(Cl)cc2)cc(-c2cc(Cl)ccc2Cl)n1`, the IC50 in the experiment with DU-145 is 190 nM; in the experiment with K562, below 100 nM.
As to `CCOc1ccc(Br)cc1-c1cc(Nc2ccc(/C(C)=N\OC)cc2)nc(N)n1`, the IC50 in the experiment on DU-145 is above 1000 nM; with K562, above 1000 nM; in experiment [1], 970 nM.
Take `COc1ccc(Cl)cc1-c1nc(N)cc(Nc2ccc3c[nH]nc3c2)n1`: the IC50 is above 10000 nM in the experiment on DU-145 and 5500 nM with K562.
The matching figures for `COc1ccc(Cl)cc1-c1nc(N)cc(Nc2ccc(Br)cc2)n1`: 800 nM and 150 nM.
`Cc1ccc(F)cc1-c1cc(Nc2ccc(Cl)cc2)nc(N)n1`: the IC50 is above 1000 nM with DU-145, 250 nM in the experiment with K562 and 150 nM in experiment [1].
Turning to `Cc1ccc(Cl)cc1-c1cc(Nc2ccc(Br)cc2)nc(N)n1`, the IC50 with DU-145 was 130 nM; with K562 it was 60 nM.
For `COc1ccc(Cl)cc1-c1cc(N)nc(Nc2ccc3c[nH]nc3c2)n1`, in that order: above 10000 nM and above 10000 nM.
For `CCOc1ccc(Br)cc1-c1cc(Nc2ccc(Cl)cc2)nc(N)n1`, the figures for the IC50 (in the experiment on DU-145; with K562; in experiment [1]) were 80 nM, 50 nM and 16 nM, respectively. Further, in experiment [3], the inhibition (in general, how much of the control response was suppressed) came out at 50%.
`Cc1ccc(Br)cc1-c1cc(Nc2ccc(Cl)cc2)nc(N)n1`: the IC50 with DU-145 came out at 100 nM; in the experiment with K562, 70 nM.
The matching figures for `CCOc1ccc(Br)cc1-c1cc(Nc2ccc(C(C)=O)cc2)nc(N)n1`: 90 nM and 50 nM.
Take `CCOc1ccc(Cl)cc1-c1cc(Nc2ccc(CCCO)cc2)nc(N)n1`: the IC50 in the experiment with DU-145 and in the experiment on K562 was above 1000 nM each time.
On to `CCOc1ccc(Br)cc1-c1cc(Nc2cccc(C#N)c2)nc(N)n1`, for which the IC50 with DU-145 was above 1000 nM; in the experiment on K562, 350 nM; in experiment [1] it was 720 nM.
Consider `CCOc1ccc(Br)cc1-c1cc(Nc2ccc(C(=O)NO)cc2)nc(N)n1`, for which the IC50 with DU-145 was above 1000 nM; in the experiment with K562, 700 nM.
For `CCOc1ccc(Br)cc1-c1cc(Nc2ccc(C(=N)N)cc2)nc(N)n1`, the IC50 in experiment [1] is above 5000 nM.
Regarding `COc1ccc(Cl)cc1-c1cc(Nc2ccc(Br)cc2)nc(N)n1`, the values for the IC50 (in the experiment with DU-145; in the experiment on K562; in experiment [1]) were 250 nM, 150 nM and 28 nM, respectively.
For `CCOc1ccc(Br)cc1-c1cc(Nc2ccc(B(O)O)cc2)nc(N)n1`, in that order: 500 nM, 200 nM and 91 nM.
With `CCOc1ccc(Cl)cc1-c1cc(Nc2ccc(CCO)cc2)nc(N)n1`, the IC50 in the experiment on DU-145 was 70 nM; in the experiment with K562, below 50 nM.
For the molecule `COc1ccc(Cl)cc1-c1cc(N)nc(Nc2ccc(Br)cc2)n1`, the results for the 50% inhibitory concentration (IC50) (with DU-145; with K562; in experiment [1]) were above 10000 nM, 3000 nM and 2300 nM, respectively.
Regarding `CCOc1ccc(Cl)cc1-c1cc(Nc2ccc([N+](=O)[O-])cc2)nc(N)n1`, the IC50 was determined as 350 nM in the experiment with DU-145 and 180 nM with K562.
For the molecule `COc1ccc(Cl)cc1-c1cc(N)nc(Nc2ccc(Cl)cc2)n1`, the IC50 was above 10000 nM with DU-145, 3000 nM in the experiment with K562 and 7000 nM in experiment [1].
As to `COc1ccc(Cl)cc1-c1cc(Nc2ccc3c[nH]nc3c2)nc(N)n1`, the values for the 50% inhibitory concentration (IC50) in the experiment with DU-145 and with K562 were 1000 nM and 250 nM, respectively.
In the case of `CCOc1ccc(Br)cc1-c1cc(Nc2ccc(/C(C)=N\O)cc2)nc(N)n1`, the figures for the IC50 (in the experiment with DU-145; in the experiment on K562; in experiment [1]) were below 50 nM, below 50 nM and 84 nM, respectively.
For `COc1ccc(Cl)cc1-c1cc(Nc2ccc(Cl)cc2)nc(N)n1`, the 50% inhibitory concentration (IC50) turned out to be 500 nM with DU-145 and 150 nM in the experiment on K562.
`Nc1nc(Nc2ccc(Cl)cc2)cc(-c2cc(Cl)ccc2O)n1`: the concentration for half-maximal inhibition (IC50) in experiment [1] came to 10000 nM.
On to `COc1ccc(Cl)cc1-c1nc(N)cc(Nc2ccc(Cl)cc2)n1`, for which the IC50 with DU-145 came to 5000 nM; with K562 it was 750 nM; in experiment [1], 7000 nM.
Turning to `CCOc1ccc(Cl)cc1-c1cc(Nc2ccc(CO)cc2)nc(N)n1`, the IC50 was 40 nM with DU-145 and below 12 nM in the experiment with K562.
For `Cc1ccc(Cl)cc1-c1cc(Nc2ccc(Cl)cc2)nc(N)n1`, the IC50 with DU-145 was determined as 120 nM; in the experiment with K562, 60 nM; in experiment [1] it was 22 nM.
The matching figures for `CCOc1ccc(Br)cc1-c1cc(Nc2ccccc2)nc(N)n1`: above 1000 nM, 260 nM and 120 nM.
In the case of `Cc1ccc(Br)cc1-c1cc(Nc2ccc(Br)cc2)nc(N)n1`, the values for the IC50 in the experiment with DU-145 and in the experiment on K562 were 110 nM and 70 nM, respectively.
`CCOc1ccc(Br)cc1-c1cc(Nc2ccc(C#N)cc2)nc(N)n1`: the IC50 was found to be 400 nM in the experiment with DU-145, 70 nM in the experiment on K562 and 17 nM in experiment [1].
`CCOc1ccc(Br)cc1-c1cc(Nc2ccc(C(N)=O)cc2)nc(N)n1` returned an IC50 in experiment [1] of 750 nM.
Same read-out and setting: with `CCOc1ccc(Br)cc1-c1cc(Nc2ccc(C(=O)O)cc2)nc(N)n1` the figure was 2700 nM.
